From PubChem
Compounds with a hit are over-represented: about 1.7% of the library has one in this group of screens.
Neddylation inh = inhibitors of cullin neddylation, primary screen, biochemical, TR-FRET, uHTS, NAE and Ubc12 | inhibition, % at 25 µM | NEDD8-conjugating enzyme Ubc12 (Homo sapiens) + NEDD8-activating enzyme E1 regulatory … | 360,000 compounds, 0.58% hits | AID 651699, 2012; in the data active = inhibition above about 36%
Target sequence (P61081 whole entry, looked up): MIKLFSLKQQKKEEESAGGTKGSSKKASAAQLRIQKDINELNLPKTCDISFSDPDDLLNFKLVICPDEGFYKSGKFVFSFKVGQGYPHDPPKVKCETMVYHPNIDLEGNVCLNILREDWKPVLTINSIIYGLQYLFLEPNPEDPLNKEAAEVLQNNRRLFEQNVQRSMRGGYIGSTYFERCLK
Target sequence (Q13564 whole entry, looked up): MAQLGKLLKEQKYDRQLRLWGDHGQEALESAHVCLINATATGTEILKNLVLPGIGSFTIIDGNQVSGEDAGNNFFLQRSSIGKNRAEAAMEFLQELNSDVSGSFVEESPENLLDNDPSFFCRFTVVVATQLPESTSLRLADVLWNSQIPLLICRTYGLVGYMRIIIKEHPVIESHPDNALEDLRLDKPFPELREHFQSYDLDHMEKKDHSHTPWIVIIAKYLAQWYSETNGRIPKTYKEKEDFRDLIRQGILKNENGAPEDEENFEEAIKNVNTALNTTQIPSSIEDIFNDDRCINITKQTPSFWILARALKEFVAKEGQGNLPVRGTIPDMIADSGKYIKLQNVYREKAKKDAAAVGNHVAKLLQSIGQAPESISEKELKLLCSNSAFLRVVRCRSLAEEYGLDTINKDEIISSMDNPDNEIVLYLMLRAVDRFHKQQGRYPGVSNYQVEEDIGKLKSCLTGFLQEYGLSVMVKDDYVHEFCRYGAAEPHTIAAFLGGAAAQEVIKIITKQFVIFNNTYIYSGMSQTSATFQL
Efflux pump mplx = inhibitors of Candida efflux pumps in yeast, primary screen, S. cerevisiae, Nile Red, multiplex; S. cerevisiae Candida pump triplex; inhibition, % at 10 µM; 330,000 compounds, 0.44% hits; AID 485275, 2010;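 active = plate passing quality check with inhibition over a set limit, or well fluorescence over plate mean plus 4 SD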;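 also: Nile Red retained in pooled yeast measured as flow cytometry median fluorescence; 0% = buffer negative control and 100% = Enniatin B positive control; higher means more Nile Red kept so more efflux inhibition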
Arrestin-AP2 inh = inhibitors of beta-arrestin/AP2 binding, primary screen, biochemical, GPCR trafficking, flow cytometry; inhibition, % at 10 µM; FITC-arrestin peptide / GST-AP2 beads; AP2 beta2 appendage carries R879A mutation; AID 504490, 2011; 340,000 compounds, 0.31% hits; beta-arrestin 1 C-terminal peptide binding to AP2 beta2-adaptin appendage (human);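 active = inhibition above a set limit, near 3 SD of compounds lacking own fluorescence, cut at about 54% in these data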;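 also: plate controls were DMSO wells for no effect and 5 µM unlabelled arrestin peptide for full effect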
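system = GST-tagged AP2 beta2-adaptin appendage (R879A) on 4 µm glutathione beads | reagent = FITC-labelled arrestin peptide probe, 50 nM final | schedule = compound with beads 12 min RT, then probe 1 h RT | signal = HyperCyt-sampled flow cytometry, FL1 channel, ex 488/em 535 nm | read-out = percent response from loss of bead-bound FITC fluorescence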
Pemphigus Ab inh = inhibitors of pemphigus antibody binding to DSG3, primary screen, biochemical, bead-based, flow cytometry, scFv-GFP. DSG3-coupled beads, scFv-anti-DSG3-GFP binding; active compounds read low. Desmoglein-3 (Homo sapiens), P32926. 310,000 compounds, 0.48% hits. binding (percent of control), % at 10 µM. AID 588358, 2011;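 active = binding more than 3 SD below its plate's average and above zero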;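 also: hits lower antibody fragment binding to DSG3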
* hit, by the source's call; i = inactive; . = not tested or not shown.

SMILES	Neddylation inh	Efflux pump mplx	Arrestin-AP2 inh	Pemphigus Ab inh
O=C(CN1CCN(S(=O)(=O)N2CCCCC2)CC1)Nc1ccc(Cl)c(Cl)c1	3.6	0.1	16.2	108.6
N#CC1=C(N)N(c2ccccc2)C(c2ccco2)C1(C#N)C#N (centres undefined)	39.4*	0.1	1.2	107.2
COc1cc2c(cc1OC)C(C)N(C(=O)/C=C/c1cc(OC)c(OC)c(OC)c1)CC2 (centres undefined)	19.4	-0.2	-1.3	82.0*
CCOC(=O)Cc1csc(NC(=O)COc2ccccc2)n1	-8.4	0.0	4.1	65.3*
CC(C)CNC(=S)N(CCN(C)C)Cc1cc2cc3c(cc2[nH]c1=O)OCO3	36.4	-0.1	-16.6	109.7
COc1ccc(SC[C@H](Cc2ccccc2)N2CCN(C)CCC2=O)cc1	-15.4	-0.1	17.1	102.3
CCn1c(SCC(=O)n2c(C)c(C)c3ccccc32)nnc1-c1ccco1	1.3	-0.1	2.1	78.9*
COc1ccc(-c2nc(C#N)c(NCc3ccc(F)cc3)o2)cc1OC	.	0.0	4.0	111.1
Cc1ccc(CN2CCN(C(=O)c3ccncc3)CC2)cc1	1.9	-0.1	-6.5	61.9*
O=C(COC(=O)c1cc2ccccc2oc1=O)Nc1cccc(S(=O)(=O)N2CCCCCC2)c1	2.8	-0.1	7.8	99.8
CCCCn1c(N)c(N(CCOC)C(=O)COC(=O)CCOc2ccccc2)c(=O)[nH]c1=O	-1.0	0.0	0.9	108.3
Cc1cc(NC(=O)c2cc(-c3ccccc3C)nc3ccccc23)no1	-6.2	4.9	4.2	97.4
COc1ccc(-c2nnn(CC(=O)NCCc3ccc(OC)c(OC)c3)n2)cc1	-0.9	0.0	-8.0	38.1*
COc1ccc(C2C3=C(CC(C)(C)CC3=O)Nc3c2c(=O)[nH]c(=O)n3Cc2ccccc2)cc1OC (centres undefined)	44.2*	-0.1	-0.3	98.1
COc1cc2c3nnc(-c4ccc(F)cc4)c-3cn(Cc3ccc(C)cc3)c2cc1OC	38.3*	0.2	-464.6	i
COc1cccc(/C=N/n2c(COc3ccccc3)n[nH]c2=S)c1	-7.1	-0.2	8.1	104.5
N=C(N)c1ccc(N=Nc2c(O)ccc3c2[nH]c2ccccc23)cc1	-16.0	.	40.7	69.0*
Cc1ccc(S(=O)(=O)Cn2nnnc2C(CC(C)C)N2CCN(C3CCCC3)CC2)cc1 (centres undefined)	1.3	-0.1	-8.2	96.7
CC(=O)c1ccc(NC(=O)CSc2nnc(NC(=O)c3ccco3)s2)cc1	-28.1	0.0	-6.2	111.2
CCC(C)(C)NC(=O)C(c1ccncc1)N(C(=O)Cn1nnc2ccccc21)c1cc2c(cc1C(C)=O)OCO2 (centres undefined)	-13.3	0.1	-3.6	84.2*
Cc1c(C)c2ccc(OCC(=O)N(C)C)c(C)c2oc1=O	.	0.1	-4.5	102.5
Cc1ccc(C)c(S(=O)(=O)N2CCCC2CNC(=O)C(=O)NCc2ccccc2C)c1 (centres undefined)	7.6	0.0	-4.0	99.5
COc1ccc(S(=O)(=O)N(C)c2nc3ccccc3n3c(CC(C)C)nnc23)cc1	-17.4	0.0	27.2	.
O=C(CN1C(=O)C2C3C=CC(C3)C2C1=O)Nc1ccc(C(=O)O)cc1 (centres undefined)	1.8	-0.3	-7.1	102.0
COc1ccc(C2CC(=O)C=C3c4ccc(OC)cc4CCC32)cc1 (centres undefined)	-41.8	.	.	84.0*
SMILES	Neddylation inh	Efflux pump mplx	Arrestin-AP2 inh	Pemphigus Ab inh
NC(c1csc(Nc2ccccn2)n1)c1ccccc1Cl (centres undefined)	-9.5	.	.	.
Cc1cc(C)c(NC(=O)C2CC3CCC2C3)c(C)c1 (centres undefined)	-3.2	0.0	30.5	108.0
CCc1nc2ccc(C(=O)N(C)CC(=O)Nc3cccc(F)c3)cc2nc1CC	-16.1	-0.5	16.7	.
O=C(c1ccc(Cl)cc1Cl)N1CCN(c2ccc(N3CCOCC3)nn2)CC1	52.4*	0.0	-4.9	108.5
N#C/C(=C\c1ccc(-c2cccc([N+](=O)[O-])c2)o1)C(=O)Nc1nc(-c2cccs2)cs1	-20.8	0.1	32.3	80.5
COc1ccc(C2(SCC(N)C(=O)O)c3ccccc3-c3ccccc32)cc1 (centres undefined)	0.6	.	5.7	72.2*
O=c1c2c3nc4ccccc4nc3n(-c3ccc4c(c3)OCCO4)c2ncn1C1CCCC1	-132.2	0.3	2.8	66.5*
Cc1c(C(=O)Nc2ccc(C(=O)Nc3ccccc3)cc2)cccc1[N+](=O)[O-]	0.5	0.2	8.9	100.5
O=C(Cc1ccccc1)N/N=C/c1cc(Br)cc(Cl)c1O	.	0.5	27.7	98.4
O=C(c1ccccc1)N1CCN(c2ccc(N3CCOCC3)nn2)CC1	63.0*	0.1	-14.3	105.2
Cc1ccc(OCCNC(=O)c2ccccc2N)cc1	.	0.3	10.1	45.5*
Cc1ccc(C(=O)NCCCc2ccccc2)s1	5.5	0.5	-5.3	103.9
Cc1c(C(=O)Nc2ccc(OCc3ccccc3)cc2)cccc1[N+](=O)[O-]	-5.8	-0.2	-2.3	39.3*
O=C(Nc1ccc(OCC(F)(F)C(F)F)cc1)c1ccncc1	1.7	0.2	-6.5	-12.6*
O=C(OCCCN=C1NS(=O)(=O)c2ccccc21)c1ccc(F)cc1	-7.2	-0.1	9.9	93.4
N#Cc1ccc(CN2CCN(c3ccc(S(=O)(=O)N4CCCC4)cn3)CC2)cc1	6.4	0.1	0.1	110.5
COc1ccc2c(c1)c(=O)oc1cc(OCC(=O)NCC3CCC(C(=O)O)CC3)ccc12 (centres undefined)	.	-0.1	4.4	-19.1*
O=c1c2c([N+](=O)[O-])cc([N+](=O)[O-])cc2sn1Cc1ccccc1	-55.5	-0.1	13.7	36.9*
O=C(/C=C/c1ccc([N+](=O)[O-])cc1)OCC(=O)N1CCCC1	-39.5	-0.1	14.6	77.3*
Cc1noc(C)c1S(=O)(=O)N1CCCC(C(=O)N2CCc3ccccc3C2)C1 (centres undefined)	1.1	0.1	-0.6	110.0
O=c1nc(-c2ccccc2)c2ccccc2[nH]1	35.2	0.1	10.1	87.6*
COc1ccc(S(=O)(=O)N2CCN(C(=O)C3CC3)CC2)cc1	0.5	-0.1	4.0	127.6
Cc1cc(=O)c2c([nH]1)c(C)cc1[nH]c(C)c(C)c12	42.9*	-0.1	-10.8	101.1
Cc1ccccc1NC(=S)c1ccc2ccccc2n1	-15.5	0.0	15.7	78.5*
CC(C(=O)Nc1ccc2nccnc2c1)N1C(=O)C2C3C=CC(C3)C2C1=O (centres undefined)	54.3*	-0.2	-1.0	102.0
COc1cccc(C(=O)Oc2ccc(/C=N/Nc3ccc(C(=O)O)cc3)cc2OC)c1	7.2	0.2	-6.3	106.0
CN(C)Cc1c(C(=O)N/N=C/c2ccncc2)nnn1-c1nonc1N	-11.5	-0.1	-5.8	91.0
Cc1ccc2nc(NC(=O)C3CCN(c4ncnc5sc(C)c(C)c45)CC3)sc2c1	-229.8	0.1	24.3	86.2*
COc1cccc(-c2cc(C(=O)Nc3cccnc3Cl)no2)c1	.	1.2	18.7	.
O=C(O)c1cc(-c2ccc3c(c2)OCO3)nc2ccc(Br)cc12	i	-0.2	8.1	33.1*
